CHRM5 PAM: CHRM5 positive allosteric modulation; CHO-K1 hM5, Fluo-8 calcium, ACh EC20 PAM; 0% = ACh EC20, 100% = ACh EC100; activation, % at 3 µM; hit rate 0.3% among 360,000; AID 624038;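 active = activation above the run cutoff, the mean activation of all test compounds plus 3 SD, cut at about 18% in these data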
Target sequence (P08912 whole entry, looked up): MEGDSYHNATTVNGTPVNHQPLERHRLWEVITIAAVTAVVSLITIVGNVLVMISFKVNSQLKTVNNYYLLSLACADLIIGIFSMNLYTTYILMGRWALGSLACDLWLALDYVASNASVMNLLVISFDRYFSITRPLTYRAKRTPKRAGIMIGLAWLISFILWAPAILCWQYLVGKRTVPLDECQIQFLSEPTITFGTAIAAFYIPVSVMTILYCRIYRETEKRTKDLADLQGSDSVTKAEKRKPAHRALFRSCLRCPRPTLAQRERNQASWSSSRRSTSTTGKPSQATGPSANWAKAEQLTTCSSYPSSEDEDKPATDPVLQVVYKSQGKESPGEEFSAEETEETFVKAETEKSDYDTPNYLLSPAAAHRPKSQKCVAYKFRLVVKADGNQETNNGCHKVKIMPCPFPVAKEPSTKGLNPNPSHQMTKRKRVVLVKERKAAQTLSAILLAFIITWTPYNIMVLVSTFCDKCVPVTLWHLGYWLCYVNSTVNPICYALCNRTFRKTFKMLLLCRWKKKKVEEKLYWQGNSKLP
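Assay system: CHO-K1 hM5 cells / Incubation: Fluo-8 loading 80 min at 37 °C plus 30 min room temperature / Technique: Fluo-8 calcium dye fluorescence, kinetic read / Repeats: single replicate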
M1 antag: antagonists of human M1 muscarinic receptor. CHO-K1 hM1, Fluo-8 calcium fluorescence, ACh EC80 antagonist. inhibition, % at 3 µM. hit rate 1.3% among 360,000. AID 588852;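 active = percent inhibition above its own plate's cutoff, namely the mean of that plate's compound wells plus 3 SD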;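 note: peak over basal fluorescence ratio during 140 s after agonist addition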
CHRM1 agonist: agonists of human M1 muscarinic receptor. P11229. AID 588814. hit rate 0.33% among 360,000. activation, % at 3 µM. CHO-K1 hM1, Fluo-8 calcium fluorescence, agonist mode; 0% DMSO, 100% acetylcholine EC100;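 active = activation above the run's mean compound activation plus 3 SD, cut at about 16% in these data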;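 note: peak over basal fluorescence ratio within a 140 s kinetic read after compound addition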
M5 antag: CHRM5 antagonism in calcium assay; AID 624040; hit rate 0.59% among 360,000; inhibition, % at 3 µM; CHO-hM5 cells, Fluo-8 calcium fluorescence, ACh EC80; P08912;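 active = inhibition above a per-plate cutoff, the mean of that plate's test compounds plus 3 SD, cut at about 27% in these data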
M1 PAM: potentiates human M1 receptor response to acetylcholine; hit rate 0.088% among 360,000; activation, % at 3 µM; P11229; CHO-K1 hM1, Fluo-8 calcium fluorescence, ACh EC20; 0% = ACh EC20, 100% = maximal ACh; AID 588819; in the data active = activation above about 19%, passing the limit was not always enough
CHRM5 agonist: agonists of human muscarinic M5 receptor (CHRM5) | P08912 | CHO-K1 hM5 cells, Fluo-8 calcium fluorescence; 0% DMSO wells, 100% maximal acetylcholine response | activation, % at 3 µM | hit rate 0.19% among 360,000;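 active = activation above the run's mean over test compounds plus 3 SD, cut at about 23% in these data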;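 note: signal is peak over basal fluorescence ratio across the kinetic read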
Of the large screens only hits and unclear results are named; the others gave an inactive call; ! = a repeat was not active. An excerpt weighted towards active compounds, which were near 2% of everything screened.

Cc1ccc(CNC(=O)C2=CCN(S(=O)(=O)c3ccc(C)cc3)CC2)cc1	none
Cc1cc(C(c2ccc(O)cc2)c2cc(C)c(O)cc2C)c(C)cc1O	CHRM1 agonist 42, CHRM5 agonist 37
O=C(CN1C(=O)COc2ccccc21)NCCN1CCOCC1	none
O=C(COC(=O)c1ccc(O)cc1)Nc1ccccc1-c1ccccc1	M5 antag 35
CCN(C(=O)c1cccs1)c1nc(-c2ccc(OC)cc2)cs1	none
COc1ccc(C2=Nc3ccccc3N(C(=O)c3cccnc3)C2C(=O)NC2CCCC2)cc1 (centres undefined)	none (no result: M1 antag, CHRM1 agonist, M1 PAM)
CCC(C)N(CCNC(=O)CC1Oc2ccccc2NC1=O)C1CCCCC1 (centres undefined)	M1 antag 90
O=C(CSc1nc(=O)n(CCCN2CCOCC2)c2c1CCCC2)Nc1cccc(F)c1	M1 antag 30
COC(=O)C1=CN(c2ccc(N3CCOCC3)cc2)C(N)=C(C#N)C1c1ccc(-c2ccccc2)cc1 (centres undefined)	none (no result: M1 antag, CHRM1 agonist, M1 PAM)
CCOc1cccc(-c2c(C(=O)N/N=C/c3cccnc3)nnn2-c2nonc2N)c1	none
COc1ccc(-c2ccc3c(c2)C2CC3CCN2)cc1 (centres undefined)	none
CCOc1ccc(CCNC(=O)C2CCN(c3nnc(-n4cccc4)s3)CC2)cc1	none
Cn1c(-c2ccccc2)cnc1NCc1cccc([N+](=O)[O-])c1	M1 antag 36
CCCCNc1c(-c2ccc(F)cc2)nc2nc(C)cc(C)n12	none (no result: M1 antag, CHRM1 agonist, M1 PAM)
CCOC(=O)c1cc2sccc2n1CC(=O)OC(C)C	M1 PAM 19
O=C1CCC[C@@H]2C[C@@]3(C[C@@H]4CCN1[C@H]24)Nc1cc(Cl)c(Cl)cc1NC3=NCc1ccccc1	none
CC(NS(=O)(=O)c1ccc(Br)cc1F)[C@H](O)c1ccccc1 (some centres undefined)	none
O=C(CSc1ccc2nnc(-c3cccnc3)n2n1)NCc1ccc2c(c1)OCO2	M1 antag 64
CSc1ccc(CN2CCC2(C)C(=O)NCc2cccc(C(F)(F)F)c2)cc1 (centres undefined)	none
O=C(NCc1ccccn1)[C@@H]1CCCN1C(=O)[C@@H]1CCCN1C(=O)c1cccc2ccccc12	none (no result: M1 antag, CHRM1 agonist, M1 PAM)
Nc1cc(=O)[nH]c(SCc2ccc(Cl)cc2Cl)n1	M5 antag 30
O=C(CSc1nccn1-c1ncc(C(F)(F)F)cc1Cl)c1ccc(Br)cc1	CHRM5 PAM 22
O=C(COC(=O)c1ccccc1C(=O)OCC(=O)NCCc1c[nH]c2ccccc12)NCCc1c[nH]c2ccccc12	M1 antag 34, M5 antag 32
OC(CN1CCN(C(c2ccccc2)c2ccccc2)CC1)c1ccc(Br)cc1 (centres undefined)	M1 antag 38.0
O=C(c1ccc(OC2CCN(C/C=C/c3ccccc3)CC2)cc1)N1CCCC1	none
CCCn1c(C(=O)OC)cc2c1ccn2-c1ccc(F)cc1	CHRM5 PAM 19
CC(=O)c1sc(Nc2ccc(Oc3ccccc3)cc2)nc1C	none
CCc1ccc(NC(=O)CSc2nc(=O)n(CCCN(C)C)c3c2CCC3)cc1	M5 antag 31
CC(Sc1ccc(Cl)cc1)C(=O)N(C)CC(=O)Nc1ccc(N2CCOCC2)cc1 (centres undefined)	M1 antag 18.4
COc1ccc(C(=O)N2CCC(C(=O)Nc3ccccc3OC)CC2)cc1	none
CCOc1ccccc1OC(C)C(=O)Nc1ccc(S(=O)(=O)N2CCCC2)cc1 (centres undefined)	none
O=C(Nc1ccc(F)cc1)C(c1ccncc1)N1CCN(C(=O)c2ccco2)CC1 (centres undefined)	CHRM5 PAM 20.5 (no result: M1 antag, CHRM1 agonist, M1 PAM)
CC(C)(CO)NCC(O)COc1ccc2c(c1)CCC2 (centres undefined)	none
O=C(CN1CCN(C2CCCCC2)CC1)NCCC1=CCCCC1	CHRM1 agonist 44.6
c1ccc2c(c1)ncn2CCN1CCCCC1	CHRM5 PAM 20
CCOc1ccc(N2CC(O)(c3cccs3)[N+]3=C2CCCC3)cc1 (centres undefined)	M1 antag 41, M5 antag 36
CN1CCc2c(c3ccccc3n2Cc2ccccc2)C1	M1 antag 65.9!, M5 antag 42.2
COc1ccc(C(CCNCc2ccc(N(C)C)cc2)C(C)C)cc1 (centres undefined)	M1 antag 39
CCOC(=O)c1c(NC(=O)COC(=O)CCOc2ccc(C)cc2)sc(C(=O)N(C)C)c1C	CHRM5 PAM 19.0
CCOC(=O)C1CCN(Cc2cccc(Oc3ccccc3)c2)CC1	none
CCOC(=O)N1CCN(CCC(=O)Nc2ccc(Br)c(C)c2)CC1	none
Clc1ccc(-c2cn(-c3ccccc3)c3[n+]2CCS3)cc1	M1 antag 58.4
CCOc1cc(/C=C2\SC(=O)N(CC(=O)Nc3ccccc3F)C2=O)cc([N+](=O)[O-])c1O	CHRM5 PAM 23
COc1ccccc1CCNC(=O)c1cc(-c2ccccn2)nc2ccccc12	M1 antag 32
Cc1c(N2C(=O)CSC2c2ccccc2)c(=O)n(-c2ccccc2)n1C (centres undefined)	none
COc1ccccc1Cc1c(-c2ccco2)nc2c(C)cc(Br)cn12	none
COc1ccccc1N/C(N)=N/c1nc(C)cc(C)n1	none
COc1ccc(/C=C/CN2CCC(Oc3ccc(C(=O)N4CCCCC4)cc3)CC2)cc1	M1 antag 43.7, M5 antag 34.7
Brc1cccc(OCCN2CCCCC2)c1	none
O=C(CN1C(=O)COc2ccccc21)NCCN1CCC(Cc2ccccc2)CC1	M1 antag 29.7
CCC(c1ccc(O)cc1)C(CC)c1ccc(O)cc1 (centres undefined)	none
COc1ccc(Sc2ccc(NC(=O)c3ccccc3Cl)cc2C#N)cc1	none
CCCCN(C)CCNC(=O)CN1C(=O)CSc2ccc(S(=O)(=O)N3CCOCC3)cc21	M1 antag 42.5
CSc1ccc(/C=C/C(=O)OCC(=O)N2CCN(c3ccccc3)CC2)cc1	none
C[C@@H]1CN([C@@H](C)CO)C(=O)c2cc(Br)cnc2O[C@H]1CN(C)C(=O)c1ccccc1F	none

Source: PubChem BioAssay
